Source: PubChem BioAssay
NR2E3 ag-1 – inhibitors of NR2E3-RetCOR corepressor binding, primary screen, NR2E3 agonist project, biochemical, TR-FRET, GST-NR2E3, biotin-RetCOR. 1536-well. inhibition of corepressor binding, % at 4.78 µM. 320,000 tested, 0.12% active. AID 2300, 2010;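 active = percent inhibition above the cutoff of mean plus 3 SD of all tested compounds, set per screening campaign, cut at about 20% in these data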
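Material – GST-tagged NR2E3 plus biotinylated RetCOR corepressor · Quantity – NR2E3 fusion 1.35 nM · Times – 5 h incubation at 4 °C · Medium – pH 7.5 Tris-based buffer · Technique – TR-FRET, Eu(K)-anti-GST donor, streptavidin-D2 acceptor, ex 340, em 617/671 nm · Benchmarks – high control biotin, low control 0.6% DMSO · Format – 1536-well plates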
Neddyl block – inhibitors of cullin neddylation, primary screen, biochemical, TR-FRET, uHTS, NAE and Ubc12 | 360,000 tested, 0.58% active | NEDD8-conjugating enzyme Ubc12 (Homo sapiens) + NEDD8-activating enzyme E1 regulatory … | calls only at 25 µM | AID 651699, 2012; in the data active = inhibition above about 36%
Target sequence (P61081 whole entry, looked up): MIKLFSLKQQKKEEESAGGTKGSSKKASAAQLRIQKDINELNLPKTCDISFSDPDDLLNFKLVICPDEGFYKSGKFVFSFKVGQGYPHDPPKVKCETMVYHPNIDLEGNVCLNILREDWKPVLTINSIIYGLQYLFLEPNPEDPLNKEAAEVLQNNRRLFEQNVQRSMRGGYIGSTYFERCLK
Target sequence (Q13564 whole entry, looked up): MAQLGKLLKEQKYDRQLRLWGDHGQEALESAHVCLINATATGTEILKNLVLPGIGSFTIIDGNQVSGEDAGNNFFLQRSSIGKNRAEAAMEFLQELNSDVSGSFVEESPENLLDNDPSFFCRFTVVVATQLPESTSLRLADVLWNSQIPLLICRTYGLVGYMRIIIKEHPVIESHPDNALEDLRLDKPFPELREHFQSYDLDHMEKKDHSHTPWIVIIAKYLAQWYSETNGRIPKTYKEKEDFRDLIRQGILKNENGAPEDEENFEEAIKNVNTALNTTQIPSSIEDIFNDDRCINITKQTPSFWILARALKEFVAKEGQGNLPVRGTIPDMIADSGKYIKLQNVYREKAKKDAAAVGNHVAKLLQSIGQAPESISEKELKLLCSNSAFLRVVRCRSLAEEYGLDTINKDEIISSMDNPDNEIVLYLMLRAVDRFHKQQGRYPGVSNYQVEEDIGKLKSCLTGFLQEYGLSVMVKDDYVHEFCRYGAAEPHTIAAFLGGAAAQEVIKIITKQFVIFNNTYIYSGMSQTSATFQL
NR1D1 modulator – modulators of Rev-erb alpha DNA binding, primary screen, biochemical, FITC-DNA, fluorescence polarization, uHTS; AID 1259318, 2017; activity, % at 10 µM; Rev-erbα–FITC-DNA binding, 90 min; Nuclear receptor subfamily 1 group D member 1 (Homo sapiens), P20393; 370,000 tested, 0.79% active;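 active = activity above about 14%, limit read from the data; passing the limit was not always enough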
NR2E3 ag-2 – NR2E3 agonists in two-hybrid cells, primary screen, cell-based, luminescence, CHO-S, Gal4-NCOR/VP16-NR2E3; Photoreceptor-specific nuclear receptor (Homo sapiens), Q9Y5X4; luciferase; inhibition of corepressor binding, % at 3.98 µM; 360,000 tested, 0.35% active; AID 602229, 2012;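 active = inhibition above the mean of all tested compounds plus 3 SD, cut at about 70% in these data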;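 also: higher means lower luciferase signal from less NR2E3 corepressor binding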
PG9 binder – binders of HIV-1 gp120 antibody PG9, primary screen, biochemical, TR-FRET; HIV-1 gp120 / PG9 antibody interaction; TR-FRET gp120-PG9 antibody binding; inhibition, % at 6.7 µM; 360,000 tested, 0.43% active; in the data active = inhibition above about 8.5%
PG9 bind confirm – binders of anti-gp120 antibody PG9, confirmation, biochemical, TR-FRET; shares compounds with PG9 binder; TR-FRET PG9 antibody binding; inhibition, % at 6.7 µM; 1,500 tested, 90% active; in the data active = inhibition above about 9%
PGV04 counter – binders of control antibody PGV04, counter-screen for PG9 antibody binder project, biochemical, TR-FRET, distinct HIV envelope site; shares compounds with PG9 binder; TR-FRET PGV04 antibody-gp120 binding; inhibition, % at 6.7 µM; 1,500 tested, 95% active; AID 651604, 2012; in the data active = inhibition above about 9.5%
Numbers stand for hits; n = inactive; x = no result given. In the library only some 2% were active in any assay of this set; here they are far more common.

SMILES	NR2E3 ag-1	Neddyl block	NR1D1 modulator	NR2E3 ag-2	PG9 binder	PG9 bind confirm	PGV04 counter
Cc1cc(Br)cc2c(C(=O)NCC3CCCO3)cc(-c3ccccc3)nc12 (centres undefined)	n	n	n	n	n	x	x
O=C(CCc1nc2ccccc2c(=O)[nH]1)OCc1ccc(-c2ccccc2)cc1	n	n	n	n	9.3	17.4	24.0
Cn1cc(CNC(=O)c2cc(-c3ccccc3)nc3ccc(Br)cc23)cn1	n	n	n	n	11.0	13.5	20.2
O=C(Cn1nnc2c(cnn2-c2ccc(F)cc2)c1=O)Nc1ccccc1C(F)(F)F	n	n	n	n	11.0	14.1	20.4
COc1ccc(/C(O)=C2/C(=O)C(=O)N(CCCN(C)C)C2c2cccc(Cl)c2)cc1OC (centres undefined)	n	n	n	n	46.9	16.6	22.4
CCOC(=O)[C@]12CCCC=C1N(CCCOC)C(=O)[C@@H]2CC(=O)NCC1CCCCC1	x	x	n	x	x	x	x
COc1ccccc1-c1nc(SCC(=O)NCc2ccco2)c2c(=O)n(C)c(=O)n(C)c2n1	n	n	n	n	27.7	25.9	30.4
CCN(CC)CCCN1C(=O)C(=O)/C(=C(/O)c2ccc(Cl)cc2)C1c1ccccn1 (centres undefined)	n	n	n	n	9.0	13.2	16.2
Cc1nn(C)cc1CN(C)C(=O)c1cc(-c2ccccc2)nc2ccc(Br)cc12	n	n	n	n	12.5	20.5	26.2
CNC(=O)c1c[nH]c2ccc(S(=O)(=O)Nc3ccccc3F)cc2c1=O	n	n	n	n	12.0	22.7	25.2
COC(=O)[C@]12C[C@H](CC(=O)N3CCCC3)C(=O)N(Cc3ccc(Cl)cc3Cl)C1=C[C@H](C(C)C)O[C@@H]2C1CC1	x	x	n	x	x	x	x
CCc1nc2c(OCCOc3ccc(F)cc3)cccn2c1N(C=O)Cc1ccc(OC)cc1	x	n	n	n	n	x	x
C[C@]12c3[nH]c4cc(-c5ccco5)ccc4c3CCN1C(=O)[C@@H](CC(=O)NCCCn1ccnc1)C[C@@H]2C(=O)N1CCOCC1	x	x	x	n	x	x	x
O=C(Nc1nccs1)c1ccc(COc2ccccc2)o1	n	n	n	n	9.3	12.8	20.4
Cc1cccc(-n2c(-c3ccco3)n[nH]c2=S)c1	n	n	n	n	13.6	17.0	19.5
CC1(C)Cc2nc3oc4c(=S)nc[nH]c4c3cc2CO1	n	n	n	n	18.7	10.9	11.9
O=C(NCc1cccc(F)c1)Nc1nnc([C@H]2C[C@H](O)[C@@H](CO)O2)s1	x	n	n	n	n	x	x
CCc1ccccc1NS(=O)(=O)c1ccc2[nH]cc(C(=O)NC3CCCC3)c(=O)c2c1	n	n	n	n	11.6	18.6	19.6
O=C(Nc1nnc(-c2ccccc2)o1)c1cccc(N2C(=O)CCC2=O)c1	n	n	n	n	n	x	x
CCOC(=O)c1cccc(NC(=O)CN(C)S(=O)(=O)c2ccc(C)c(C)c2)c1	x	x	n	x	x	x	x
O=C(Nc1cccc(Cl)c1)c1ccc2sc([C@H]3C[C@H](O)[C@@H](CO)O3)nc2c1	x	n	n	n	n	x	x
Cc1ccc(OCc2ccc(C(=O)Nc3nccs3)o2)cc1	n	n	n	n	13.5	14.6	21.1
COc1cc(/C=C/C(=O)OCC(=O)N2CC(C)OC(C)C2)ccc1OCC#N (centres undefined)	x	n	n	n	n	x	x
CCOC(=O)CSc1ccc(-c2nc3ccccc3[nH]2)cn1	n	n	n	n	n	x	x
Cc1ccc(S(=O)(=O)N2CCN(c3ncnc4scc(-c5ccccc5)c34)CC2)cc1	x	n	n	n	n	x	x
O=C(NCc1cccnc1)c1cnc2sccn2c1=O	n	n	n	n	n	x	x
Cc1ccc(-c2cc(C(=O)NCc3cnn(C)c3)c3cc(Br)ccc3n2)cc1	n	n	n	n	10.8	n	58.1
CCc1nnc2sc(-c3cc(-c4ccccc4)nc4ccccc34)nn12	n	n	n	n	8.6	n	10.4
